Measurements taken from ChEMBL document CHEMBL1138254, “Stereoselective synthesis and cytotoxicity of a cancer chemopreventive naphthoquinone from Tabebuia avellanedae” (Bioorg Med Chem Lett, 2007).

Legend:
Human gammaherpesvirus 4 [1] = experiment: Inhibition of TPA-induced EBV-EA activation in Raji cells at 1000 mol ratio/TPA relative to control; format: functional
Method in brief: (§1)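 TPA-induced EBV-EA activation in Raji cells, with TPA at 32 pmol and test agent at 1000, 500, 100 and 10 mol ratio/TPA. EA-positive cells are expressed relative to the positive control (TPA alone, 100%). An IC50 in µM is derived from the dose series. Curcumin served as the positive control substance.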

Human gammaherpesvirus 4 [2] = experiment: Inhibition of TPA-induced EBV-EA activation in Raji cells at 500 mol ratio/TPA relative to control; format: functional; method in brief: as §1
Human gammaherpesvirus 4 [3] = experiment: Inhibition of TPA-induced EBV-EA activation in Raji cells at 100 mol ratio/TPA relative to control; format: functional; method in brief: as §1
Human gammaherpesvirus 4 [4] = experiment: Inhibition of TPA-induced EBV-EA activation in Raji cells at 10 mol ratio/TPA relative to control; format: functional; method in brief: as §1
Human gammaherpesvirus 4 [5] = experiment: Inhibition of TPA-induced EBV-EA activation in Raji cells; format: functional, organism-based; conditions: human gammaherpesvirus 4, Raji; method in brief: as §1
Raji [6] = experiment: Cell viability in Raji cells at 1000 mol ratio/TPA by tryptan blue staining relative to control; format: functional, Homo sapiens
Method in brief: (§2)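 Raji cells co-treated with test agent and 32 pmol TPA in the EBV-EA activation assay. Doses were 10, 100, 500 or 1000 mol ratio relative to TPA. Viability was scored by Trypan blue staining and given as percent of Raji cells viable.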

Raji [7] = experiment: Cell viability in Raji cells at 500 mol ratio/TPA by tryptan blue staining relative to control; format: functional, Homo sapiens; method in brief: as §2
Raji [8] = experiment: Cell viability in Raji cells at 100 mol ratio/TPA by tryptan blue staining relative to control; format: functional, Homo sapiens; method in brief: as §2
Raji [9] = experiment: Cell viability in Raji cells at 10 mol ratio/TPA by tryptan blue staining relative to control; format: functional, Homo sapiens; method in brief: as §2
PC-3 = experiment: Cytotoxicity against human PC3 cells assessed as cell viability by tryptan blue staining method; format: functional, cell-based
Method in brief: (§3)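 Human cancer lines PC-3 (prostate), A549 (lung) and MCF-7 (breast) were treated with compound. Viability was assessed by Trypan blue staining, and EC50 is reported in µM.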

A549 = experiment: Cytotoxicity against human A549 cells assessed as cell viability by tryptan blue staining method; format: functional, cell-based; method in brief: as §3
MCF7 = experiment: Cytotoxicity against human MCF7 cells assessed as cell viability by tryptan blue staining method; format: functional, cell-based; method in brief: as §3
[10] = Cytotoxicity against human Fb cells assessed as cell viability by tryptan blue staining method; format: cell-based
Method in brief: (§4)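 Human normal cell lines were treated with compound: Fb (skin), Hc (liver), MPC-5 (lung) and IE (colon). Viability was assessed by Trypan blue staining, and EC50 is reported in µM.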

[11] = Cytotoxicity against human Hc cells assessed as cell viability by tryptan blue staining method; format: cell-based; method in brief: as §4
[12] = Cytotoxicity against human MPC5 cells assessed as cell viability by tryptan blue staining method; format: cell-based; conditions: MPC-5; method in brief: as §4
[13] = Cytotoxicity against human IE cells assessed as cell viability by tryptan blue staining method; format: cell-based; method in brief: as §4

| IC50 (Human gammaherpesvirus 4 [5]) | Compound | EBV-EA positive cells % (Human gammaherpesvirus 4 [1]) | EBV-EA positive cells % (Human gammaherpesvirus 4 [2]) | EBV-EA positive cells % (Human gammaherpesvirus 4 [3]) | EBV-EA positive cells % (Human gammaherpesvirus 4 [4]) | Activity (Raji [6]) | Activity (Raji [7]) | Activity (Raji [8]) | Activity (Raji [9]) | EC50 (PC-3) | EC50 (A549) | EC50 (MCF7) | EC50 [10] | EC50 [11] | EC50 [12] | EC50 [13] |
| --- | --- | --- | --- | --- | --- | --- | --- | --- | --- | --- | --- | --- | --- | --- | --- | --- |
| 34.9 µM | CC(O)c1cc2c(o1)C(=O)c1cccc(O)c1C2=O (centres undefined) | 0% | 6.2% | 20.7% | 52.9% | 60% | 70% | >80% | >80% | 0.56 µM | 3.24 µM | 8.5 µM | 45.4 µM | 89.3 µM | 89.3 µM | 158 µM |
| 345 µM | COc1cc(/C=C/C(=O)CC(=O)/C=C/c2ccc(O)c(OC)c2)ccc1O [CURCUMIN] | – | – | – | – | – | – | – | – | – | – | – | – | – | – | – |
| 38.9 µM | C[C@@H](O)c1cc2c(o1)C(=O)c1cccc(O)c1C2=O | 0% | 9.7% | 24.7% | 59.4% | 70% | >80% | >80% | >80% | 0.93 µM | 3 µM | 9.3 µM | 39.7 µM | 29.8 µM | 65.9 µM | 39.7 µM |
| 33.2 µM | C[C@H](O)c1cc2c(o1)C(=O)c1cccc(O)c1C2=O | 0% | 4.4% | 16.9% | 50% | 60% | 60% | >80% | >80% | 0.14 µM | 0.96 µM | 3.5 µM | 11.1 µM | 11.1 µM | 29.7 µM | 54.5 µM |

More lines, now with the values behind:

| Compound | IC50 (Human gammaherpesvirus 4 [5]) | EBV-EA positive cells % (Human gammaherpesvirus 4 [1]) | EBV-EA positive cells % (Human gammaherpesvirus 4 [2]) | EBV-EA positive cells % (Human gammaherpesvirus 4 [3]) | EBV-EA positive cells % (Human gammaherpesvirus 4 [4]) | Activity (Raji [6]) | Activity (Raji [7]) | Activity (Raji [8]) | Activity (Raji [9]) | EC50 (PC-3) | EC50 (A549) | EC50 (MCF7) | EC50 [10] | EC50 [11] | EC50 [12] | EC50 [13] |
| --- | --- | --- | --- | --- | --- | --- | --- | --- | --- | --- | --- | --- | --- | --- | --- | --- |
| CC(C)=CCC1=C(O)C(=O)c2ccccc2C1=O [LAPACHOL] | 311 µM | 8.9% | 32.8% | 65.2% | 86.6% | 50% | 60% | >80% | >80% | – | – | – | – | – | – | – |
| CC1(C)CCC2=C(O1)c1ccccc1C(=O)C2=O [LAPACHONE] | 210 µM | 4.7% | 21.7% | 50.4% | 73.1% | 50% | >80% | >80% | >80% | – | – | – | – | – | – | – |
| CO[C@@]12[C@H](COC(N)=O)C3=C(C(=O)C(C)=C(N)C3=O)N1C[C@@H]1N[C@@H]12 [MITOMYCIN] | – | – | – | – | – | – | – | – | – | 0.14 µM | 0.43 µM | 0.96 µM | 0.93 µM | 1.46 µM | 2.1 µM | 1.46 µM |
